Data from ChEMBL document CHEMBL3352181, “Novel phenyl and pyridyl substituted derivatives of isoindolines: Synthesis, antitumor activity and DNA binding features” (Eur J Med Chem, 2014).
The source made the active and inactive calls. No cut-off for these calls is given here.

What was measured:
HepG2 [1] = experiment: Induction of cell cycle arrest on human HepG2 cells assessed as accumulation at subG1 phase at 20 uM after 24 hrs by propidium iodide staining based flow cytometry (reference value: 2.9 +/- 1.1%); format: functional
Summary of the method: (§1)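 HepG2 or SW620 cells were seeded at 25000 per well. After 24 h they were treated, then harvested 24 or 48 h later. Attached cells were trypsinized, pooled with floating cells, PBS-washed and fixed in 70% ethanol. Cells were stained with PI 1 µg/mL plus RNase A 0.2 µg/mL, and 10 000 events were acquired by flow cytometry. Phase percentages come from DNA histograms, in duplicate, with ANOVA at p < 0.05.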

HepG2 [2] = experiment: Induction of cell cycle arrest on human HepG2 cells assessed as accumulation at subG1 phase at 50 uM after 24 hrs by propidium iodide staining based flow cytometry (reference value: 2.9 +/- 1.1%); format: functional; summary of the method: as §1
HepG2 [3] = experiment: Induction of cell cycle arrest on human HepG2 cells assessed as accumulation at G1 phase at 20 uM after 24 hrs by propidium iodide staining based flow cytometry (reference value: 66.5 +/- 1.4%); format: functional
HepG2 [4] = experiment: Induction of cell cycle arrest on human HepG2 cells assessed as accumulation at G1 phase at 50 uM after 24 hrs by propidium iodide staining based flow cytometry (reference value: 66.5 +/- 1.4%); format: functional
HepG2 [5] = experiment: Induction of cell cycle arrest on human HepG2 cells assessed as accumulation at S phase at 20 uM after 24 hrs by propidium iodide staining based flow cytometry (reference value: 17.0 +/- 2.9%); format: functional
HepG2 [6] = experiment: Induction of cell cycle arrest on human HepG2 cells assessed as accumulation at S phase at 50 uM after 24 hrs by propidium iodide staining based flow cytometry (reference value: 17.0 +/- 2.9%); format: functional; summary of the method: as §1
HepG2 [7] = experiment: Induction of cell cycle arrest on human HepG2 cells assessed as accumulation at G2/M phase at 20 uM after 24 hrs by propidium iodide staining based flow cytometry (reference value: 16.5 +/- 1.6%); format: functional
HepG2 [8] = experiment: Induction of cell cycle arrest on human HepG2 cells assessed as accumulation at G2/M phase at 50 uM after 24 hrs by propidium iodide staining based flow cytometry (reference value: 16.5 +/- 1.6%); format: functional
HepG2 [9] = experiment: Induction of cell cycle arrest on human HepG2 cells assessed as accumulation at subG1 phase at 20 uM after 48 hrs by propidium iodide staining based flow cytometry (reference value: 1.7 +/- 0.5%); format: functional; summary of the method: as §1
HepG2 [10] = experiment: Induction of cell cycle arrest on human HepG2 cells assessed as accumulation at subG1 phase at 50 uM after 48 hrs by propidium iodide staining based flow cytometry (reference value: 1.7 +/- 0.5%); format: functional; summary of the method: as §1
HepG2 [11] = experiment: Induction of cell cycle arrest on human HepG2 cells assessed as accumulation at G1 phase at 20 uM after 48 hrs by propidium iodide staining based flow cytometry (reference value: 62.7 +/- 0.5%); format: functional
HepG2 [12] = experiment: Induction of cell cycle arrest on human HepG2 cells assessed as accumulation at G1 phase at 50 uM after 48 hrs by propidium iodide staining based flow cytometry (reference value: 62.7 +/- 0.5%); format: functional
HepG2 [13] = experiment: Induction of cell cycle arrest on human HepG2 cells assessed as accumulation at S phase at 20 uM after 48 hrs by propidium iodide staining based flow cytometry (reference value: 9.3 +/- 13.2%); format: functional; summary of the method: as §1
HepG2 [14] = experiment: Induction of cell cycle arrest on human HepG2 cells assessed as accumulation at S phase at 50 uM after 48 hrs by propidium iodide staining based flow cytometry (reference value: 9.3 +/- 13.2%); format: functional; summary of the method: as §1
HepG2 [15] = experiment: Induction of cell cycle arrest on human HepG2 cells assessed as accumulation at G2/M phase at 20 uM after 48 hrs by propidium iodide staining based flow cytometry (reference value: 28.0 +/- 13.8%); format: functional
HepG2 [16] = experiment: Induction of cell cycle arrest on human HepG2 cells assessed as accumulation at G2/M phase at 50 uM after 48 hrs by propidium iodide staining based flow cytometry (reference value: 28.0 +/- 13.8%); format: functional
MCF7 = experiment: Antiproliferative activity against human MCF7 cells assessed as inhibition of cell proliferation after 72 hrs by MTT assay; format: functional, cell-based
Summary of the method: (§2)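 Cells grown as monolayers in DMEM with 10% FBS, 2 mM L-glutamine, penicillin/streptomycin, 37 °C, 5% CO2. Seeded at 5000/well on day 0. Compounds added after 24 h as five serial dilutions (0,01 to 100 µM), DMSO ≤0.1%, then 72 h. MTT read-out converted to percentage growth. IC50 by linear regression; quadruplicates in three experiments.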

[17] = (§3) Antiproliferative activity against human SW620 cells assessed as inhibition of cell proliferation after 72 hrs by MTT assay; format: functional, cell-based, SW-620; settings: Homo sapiens, SW-620, 72 h; summary of the method: as §2
SW-620 = experiment: as §3; format: functional, cell-based; summary of the method: as §2
HepG2 [18] = experiment: Antiproliferative activity against human HepG2 cells assessed as inhibition of cell proliferation after 72 hrs by MTT assay; format: functional, cell-based; summary of the method: as §2
BJ = experiment: Antiproliferative activity against human BJ cells assessed as inhibition of cell proliferation after 72 hrs by MTT assay; format: cell-based; settings: 72 h; summary of the method: as §2
HeLa = experiment: Antiproliferative activity against human HeLa cells assessed as inhibition of cell proliferation after 72 hrs by MTT assay; format: functional, cell-based; summary of the method: as §2
Hep G2 (human) [19] = experiment: Induction of apoptosis in human HepG2 cells assessed as induction of apoptotic bodies at 50 uM after 24 hrs by Annexin V-Fluos staining based fluorescent microscopy
Hep G2 (human) [20] = experiment: Induction of apoptosis in human HepG2 cells assessed as induction of cytoplasmic shrinkage at 50 uM after 24 hrs by Annexin V-Fluos staining based fluorescent microscopy

With `N#Cc1ccc(/N=C2\c3ccccc3CN2c2ccc(C#N)cn2)nc1` as the molecule, how does the Activity (HepG2 [1]) read?
Its Activity is 6.6%.

And the Activity (HepG2 [2])?
The Activity was 6.7%.

And the Activity (HepG2 [3])?
Its Activity is 58.1%.

What about the Activity (HepG2 [4]) of the same molecule?
The Activity was 57.4%.

What about the Activity (HepG2 [5]) of the same molecule?
The Activity was 21.5%.

And the Activity (HepG2 [6])?
Its Activity is 26.4%.

What about the Activity (HepG2 [7]) of the same molecule?
Its Activity is 20.4%.

And the Activity (HepG2 [8])?
The Activity was 16.2%.

And the Activity (HepG2 [9])?
Its Activity is 5.7%.

What about the Activity (HepG2 [10]) of the same molecule?
Its Activity is 8.4%.

What about the Activity (HepG2 [11]) of the same molecule?
The Activity was 61%.

What about the Activity (HepG2 [12]) of the same molecule?
The Activity was 61.2%.

What about the Activity (HepG2 [13]) of the same molecule?
The Activity was 19.5%.

And the Activity (HepG2 [14])?
Its Activity is 18.5%.

And the Activity (HepG2 [15])?
Its Activity is 19.5%.

What about the Activity (HepG2 [16]) of the same molecule?
Its Activity is 20.3%.

And the inhibition (MCF7)?
Its inhibition is “Dose-dependent effect”.

And the IC50 (MCF7; Homo sapiens, MCF7, 72 h)?
Its IC50 is 71.2 µM.

And the IC50 [17]?
The IC50 was > 100 µM.

What about the inhibition (SW-620) of the same molecule?
The inhibition was “Dose-dependent effect”.

And the inhibition (HepG2 [18])?
The inhibition was “Dose-dependent effect”.

What about the IC50 (HepG2 [18]; HepG2, 72 h) of the same molecule?
Its IC50 is 9.41 µM.

And the IC50 (BJ; Homo sapiens, BJ)?
Its IC50 is 63.8 µM.

And the “inhibition (INH)” value (BJ; human, bj)?
Its value is “Dose-dependent effect”.

What about the inhibition (HeLa) of the same molecule?
Its inhibition is “Dose-dependent effect”.

And the IC50 (HeLa; Homo sapiens, HeLa, 72 h)?
Its IC50 is 8.81 µM.

And the Activity (Hep G2 (human) [19])?
The Activity was “inactive”.

And the Activity (Hep G2 (human) [20])?
Its Activity is “inactive”.
